Assay results collected from several papers.
Compare with care: the assays were run in different laboratories.
Medium: plasma
Route: oral

COc1ccc([C@@H]2CN(C(=O)[C@@H](O)CO)C[C@@]2(C)[C@@H](C)O)cc1OC1CN(c2ccc(C)cn2)C1  AUC(0-inf) (human; 1.5 mg; single dose, healthy volunteers): 524 ng·h/mL
CC(C)(Sc1ccncc1-c1ccc(C#N)c2ccccc12)C(=O)O  AUC(0-inf) (male human; 20 mg; single dose, fasted, healthy volunteers): 540 ng·h/mL
CO[C@H]1CC[C@H](N2C(=O)CNc3ncc(-c4ccc(C(C)(C)O)nc4)nc32)CC1  AUC(0-inf) (human; 7.5 mg; patients): 353 ng·h/mL
Cn1cc(-c2ccc(S(=O)(=O)[C@@H]3C[C@@H](C(=O)NC4(C#N)CC4)N(C(=O)C4(C(F)(F)F)CC4)C3)c(C(F)(F)F)c2)cn1  AUC(0-inf) (human; 30 mg; single dose, fasted, healthy volunteers): 3240 ng·h/mL
CCc1nc2c(C)cc(N3CCN(CC(=O)N4CC(O)C4)CC3)cn2c1N(C)c1nc(-c2ccc(F)cc2)c(C#N)s1  AUC(0-inf) (human; 600 mg; single dose, fasted, healthy volunteers): 36600 ng·h/mL
CC(C)n1cc(C#N)c2cc(-n3cc(C(=O)O)cn3)ccc21  AUC(0-inf) (human; 10 mg; single dose, fasted, healthy volunteers): 1770 ng·h/mL
CC(C)(O)c1ccccc1-c1ccc2[nH]c(/C=C/c3ccc(C(F)(F)F)cc3)nc2c1  AUC(0-inf) (male human; 5 mg; single dose, fasted): 876 ng·h/mL
C[C@@]1(c2cc(NC(=O)c3ccc(C#N)cn3)ccc2F)C=CSC(N)=N1  AUC(0-inf) (human; 90 mg; single dose): 8950 ng·h/mL
